According to ChEMBL document CHEMBL5030505, “Assessment of NR4A Ligands That Directly Bind and Modulate the Orphan Nuclear Receptor Nurr1” (J Med Chem, 2020):
Calls of active or inactive are those of the source. The calls are words filed in the database; no cut-off is given here.

Legend:
Format in all cases: cell-based
[1] = test system: PC-12; test: Cytotoxicity in rat PC-12 cells assessed as reduction in cell viability at 0.01 to 100 uM incubated for 18 hrs by Cell Titer-Glo assay; conditions: pc-12, 18 h, dose 0.01-100 µM
Outline: (§1)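 Cells seeded at 1.5 million per 10-cm dish. Next day they were replated at 10,000 cells/well and rested 4 h. Ligand or vehicle (water, ethanol or DMSO, by ligand) was added in dose-response format in quadruplicate. After 18 h, viability was read by CellTiter-Glo luminescence. Data are mean ± s.e.m., generally representative of 2 independent experiments. One-way ANOVA versus vehicle.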

[2] = biological target: Nuclear receptor subfamily 4 group A member 2 (Homo sapiens) (UniProt P43354); test: Modulation of full length human Nurr1 expressed in SKNBE(2) cells co-transfected with RXRalpha and luciferase reporter plasmid harboring NurRE response element assessed as increase in luciferase activity at 100 uM incubated for 18 hrs by luciferase reporter gene assay; conditions: SKNBE2, filed as modulator
Nuclear receptor subfamily 4 group A member 2 (Homo sapiens), sequence (P43354 whole entry, the tested form may be a part): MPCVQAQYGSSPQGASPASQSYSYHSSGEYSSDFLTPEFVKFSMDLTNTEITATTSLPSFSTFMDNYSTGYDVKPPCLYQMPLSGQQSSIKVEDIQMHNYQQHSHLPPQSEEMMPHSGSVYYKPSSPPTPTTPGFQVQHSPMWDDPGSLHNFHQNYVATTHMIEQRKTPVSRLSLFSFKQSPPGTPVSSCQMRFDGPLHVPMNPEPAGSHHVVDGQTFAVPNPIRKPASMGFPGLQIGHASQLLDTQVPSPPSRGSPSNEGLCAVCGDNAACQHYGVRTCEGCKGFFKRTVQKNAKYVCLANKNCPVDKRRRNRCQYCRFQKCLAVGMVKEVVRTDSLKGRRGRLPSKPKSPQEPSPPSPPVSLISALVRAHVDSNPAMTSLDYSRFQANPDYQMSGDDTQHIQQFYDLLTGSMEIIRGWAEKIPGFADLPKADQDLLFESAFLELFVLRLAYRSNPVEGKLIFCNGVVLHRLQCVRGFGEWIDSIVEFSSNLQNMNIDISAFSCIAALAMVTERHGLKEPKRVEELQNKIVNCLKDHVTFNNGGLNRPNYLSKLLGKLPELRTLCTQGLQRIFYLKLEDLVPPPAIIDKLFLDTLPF
Outline: (§2)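 SK-N-BE(2)-C cells were kept in 1:1 EMEM/F12 with 10% FBS at 37°C and 5% CO2. They were cotransfected with full-length Nurr1 (1 μg), full-length RXRα (1 μg) and 3xNBRE- or 3xNurRE-luc reporter (6 μg) for 18 h, replated at 10,000 cells/well for 4 h, and then treated with ligand or vehicle in quadruplicate for 18 h. The readout was luciferase luminescence as fold over vehicle, reported as mean ± s.e.m. (n=4) from 2 independent experiments, one-way ANOVA.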

[3] = biological target: Nuclear receptor subfamily 4 group A member 2 (Homo sapiens) (UniProt P43354); test: Modulation of full length human Nurr1 expressed in HEK293T cells co-transfected with luciferase reporter plasmid harboring NurRE response element assessed as increase in luciferase activity at 100 uM incubated for 18 hrs by luciferase reporter gene assay; conditions: filed as modulator
Outline: (§3)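 Full-length Nurr1 plasmid, alone (2 μg) or 1 μg plus full-length RXRα (1 μg), cotransfected with 3xNBRE- or 3xNurRE-luciferase reporter (6 μg) using Lipofectamine 2000, 18 h. Cells replated at 10,000/well for 4 h. Four ligand concentrations, or vehicle (water, ethanol or DMSO), added in quadruplicate for 18 h. Luciferase read. Fold change vs vehicle, mean ± s.e.m., one-way ANOVA vs vehicle.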

[4] = biological target: Nuclear receptor subfamily 4 group A member 2 (Homo sapiens) (UniProt P43354); test: Modulation of full length human Nurr1 expressed in PC12 cells co-transfected with RXRalpha and luciferase reporter plasmid harboring NBRE response element assessed as increase in luciferase activity at 100 uM incubated for 18 hrs by luciferase reporter gene assay; conditions: PC-12, filed as modulator
Outline: (§4)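 PC12 cells were grown at 37°C and 5% CO2 in […] medium with 15% horse serum and 2.5% FBS. They were transfected with full-length Nurr1 (1 μg) plus full-length RXRα (1 μg) and 3xNBRE- or 3xNurRE-luciferase reporter (6 μg) for 18 h, then replated at 10,000 cells/well for 4 h. Ligand or vehicle (water, ethanol or DMSO) was added in quadruplicate for 18 h. Luminescence was read as fold change over vehicle. Results are mean ± s.e.m., n=4, from 2 independent experiments, analysed by one-way ANOVA against vehicle.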

[5] = biological target: Nuclear receptor subfamily 4 group A member 2 (Homo sapiens) (UniProt P43354); test: Modulation of full length human Nurr1 expressed in PC12 cells co-transfected with luciferase reporter plasmid harboring NurRE response element assessed as increase in luciferase activity at 100 uM incubated for 18 hrs by luciferase reporter gene assay; conditions: PC-12, filed as modulator
Outline: (§5)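 Here PC12 cells (FK-12 medium, 15% horse serum, 2.5% FBS, 37°C, 5% CO2) received full-length Nurr1 (2 μg) without RXRα, plus 3xNBRE- or 3xNurRE-luciferase reporter (6 μg), for 18 h. Cells were replated at 10,000/well for 4 h, then treated with ligand or vehicle in quadruplicate for 18 h. Luciferase luminescence was normalized to vehicle-treated cells. Results are mean ± s.e.m. (n=4) from 2 independent experiments, with one-way ANOVA against vehicle.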

[6] = biological target: Nuclear receptor subfamily 4 group A member 2 (Homo sapiens) (UniProt P43354); test: Modulation of full length human Nurr1 expressed in PC12 cells co-transfected with RXRalpha and luciferase reporter plasmid harboring NurRE response element assessed as increase in luciferase activity at 100 uM incubated for 18 hrs by luciferase reporter gene assay; conditions: PC-12, filed as modulator; outline: as §4
[7] = test system: PC-12; test: Modulation of Gal4-fused VP16 expressed in PC12 cells co-transfected with UAS repoter gene assessed as increase in luciferase activity at 0.01 to 100 uM incubated for 18 hrs by luciferase reporter gene assay; conditions: Human alphaherpesvirus 2, filed as modulator, dose 0.01-100 µM
Outline: (§6)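 Cells in 10-cm dishes were transfected with Gal4-VP16 expression plasmid (2 μg) plus 5xUAS-luciferase reporter (2 μg) for 18 h. They were replated at 10,000 cells/well for 4 h, then given ligand or vehicle (water, ethanol or DMSO) in quadruplicate for 18 h. Luciferase was read with Britelite Plus. Fold change is versus vehicle-treated cells, with one-way ANOVA versus vehicle.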

[8] = biological target: Nuclear receptor subfamily 4 group A member 2 (Homo sapiens) (UniProt P43354); test: Modulation of full length human Nurr1 expressed in HEK293T cells co-transfected with RXRalpha and luciferase reporter plasmid harboring NurRE response element assessed as increase in luciferase activity at 100 uM incubated for 18 hrs by luciferase reporter gene assay; conditions: filed as modulator; outline: as §3
[9] = biological target: Nuclear receptor subfamily 4 group A member 2 (Homo sapiens) (UniProt P43354); test: Modulation of full length human Nurr1 expressed in PC12 cells co-transfected with luciferase reporter plasmid harboring NBRE response element assessed as increase in luciferase activity at 100 uM incubated for 18 hrs by luciferase reporter gene assay; conditions: PC-12, filed as modulator; outline: as §5
[10] = test system: SK-N-BE(2); test: Cytotoxicity in human SKNBE2 cells assessed as reduction in cell viability at 0.01 to 100 uM incubated for 18 hrs by Cell Titer-Glo assay; conditions: dose 0.01-100 µM; outline: as §1
[11] = biological target: Nuclear receptor subfamily 4 group A member 2 (Homo sapiens) (UniProt P43354); test: Modulation of full length human Nurr1 expressed in SKNBE(2) cells co-transfected with RXRalpha and luciferase reporter plasmid harboring NBRE response element assessed as increase in luciferase activity at 100 uM incubated for 18 hrs by luciferase reporter gene assay; conditions: SKNBE2, filed as modulator; outline: as §2
[12] = biological target: Nuclear receptor subfamily 4 group A member 2 (Homo sapiens) (UniProt P43354); test: Modulation of full length human Nurr1 expressed in SKNBE(2) cells co-transfected with luciferase reporter plasmid harboring NBRE response element assessed as increase in luciferase activity at 100 uM incubated for 18 hrs by luciferase reporter gene assay; conditions: SKNBE2, filed as modulator
Outline: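 Transfection of SK-N-BE(2)-C cells (1:1 EMEM/F12, 10% FBS, 37°C, 5% CO2) used full-length Nurr1 alone (2 μg, no RXRα) with 3xNBRE- or 3xNurRE-luciferase reporter (6 μg) for 18 h. Cells were replated at 10,000/well for 4 h, then exposed to ligand or vehicle in quadruplicate for 18 h. Luminescence was expressed as fold over vehicle, as mean ± s.e.m. (n=4) from 2 independent experiments, one-way ANOVA against vehicle.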

[13] = biological target: Nuclear receptor subfamily 4 group A member 2 (Homo sapiens) (UniProt P43354); test: Modulation of full length human Nurr1 expressed in HEK293T cells co-transfected with RXRalpha and luciferase reporter plasmid harboring NBRE response element assessed as increase in luciferase activity at 100 uM incubated for 18 hrs by luciferase reporter gene assay; conditions: filed as modulator; outline: as §3
[14] = biological target: Nuclear receptor subfamily 4 group A member 2 (Homo sapiens) (UniProt P43354); test: Modulation of full length human Nurr1 expressed in SKNBE(2) cells co-transfected with luciferase reporter plasmid harboring NurRE response element assessed as increase in luciferase activity at 100 uM incubated for 18 hrs by luciferase reporter gene assay; conditions: SKNBE2, filed as modulator
[15] = test system: HEK293T; test: Modulation of Gal4-fused VP16 expressed in HEK293T cells co-transfected with UAS repoter gene assessed as increase in luciferase activity at 0.01 to 100 uM incubated for 18 hrs by luciferase reporter gene assay; conditions: Human alphaherpesvirus 2, filed as modulator, dose 0.01-100 µM; outline: as §6
[16] = test system: HEK-293T; test: Cytotoxicity in human HEK293T cells assessed as reduction in cell viability at 0.01 to 100 uM incubated for 18 hrs by Cell Titer-Glo assay; conditions: dose 0.01-100 µM; outline: as §1
[17] = biological target: Nuclear receptor subfamily 4 group A member 2 (Homo sapiens) (UniProt P43354); test: Modulation of full length human Nurr1 expressed in HEK293T cells co-transfected with luciferase reporter plasmid harboring NBRE response element assessed as increase in luciferase activity at 100 uM incubated for 18 hrs by luciferase reporter gene assay; conditions: filed as modulator; outline: as §3

- Activity [2]: Active
- Activity [3]: Active
- Activity [4]: Active
- Activity [5]: Active
- Activity [6]: Active
- Activity [8]: Active
- Activity [9]: Active
- Activity [11]: Active
- Activity [12]: Active
- Activity [13]: Active
- Activity [14]: Active
- Activity [17]: Active
SMILES: COCCOCc1ccc(-c2cc3onc(-c4ccccc4)c3c(=O)n2C)cc1
- Activity [1]: Non-Toxic
- Activity [7]: Active
- Activity [10]: Non-Toxic
- Activity [15]: Active
- Activity [16]: Non-Toxic
